Sampled rows, rich in hits. Any-hit rate of the full collection: about 1.4%.
NR2E3 ag-1 = NR2E3 agonists in two-hybrid cells, primary screen, cell-based, luminescence, CHO-S, Gal4-NCOR/VP16-NR2E3. Photoreceptor-specific nuclear receptor (Homo sapiens), Q9Y5X4. luciferase. 360,000 tested, 0.35% active. inhibition of corepressor binding, % at 3.98 µM;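 active = inhibition above the mean of all tested compounds plus 3 SD, cut at about 70% in these data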;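 note: 0% = DMSO with NR2E3 transfected cells and 100% = cells lacking NR2E3 construct; higher means lower luciferase signal from less NR2E3 corepressor binding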
Target sequence (Q9Y5X4 whole entry, looked up, the tested form may be a part): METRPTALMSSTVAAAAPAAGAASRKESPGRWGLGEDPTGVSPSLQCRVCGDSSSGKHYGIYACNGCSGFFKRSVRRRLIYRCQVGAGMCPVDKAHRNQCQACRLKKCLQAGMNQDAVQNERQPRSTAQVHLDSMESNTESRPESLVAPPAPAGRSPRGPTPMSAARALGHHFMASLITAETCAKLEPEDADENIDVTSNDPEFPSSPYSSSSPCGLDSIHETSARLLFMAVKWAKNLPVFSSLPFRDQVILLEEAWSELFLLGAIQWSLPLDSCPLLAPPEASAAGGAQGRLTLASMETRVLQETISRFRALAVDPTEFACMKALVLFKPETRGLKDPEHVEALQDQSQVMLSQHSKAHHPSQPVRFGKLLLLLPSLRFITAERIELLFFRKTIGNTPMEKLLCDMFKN
Rev-erbA mod = modulators of Rev-erb alpha DNA binding, primary screen, biochemical, FITC-DNA, fluorescence polarization, uHTS; Rev-erbα–FITC-DNA binding, 90 min; Nuclear receptor subfamily 1 group D member 1 (Homo sapiens), P20393; AID 1259318, 2017; activity, % at 10 µM; 370,000 tested, 0.79% active;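 active = activity above about 14%, limit read from the data; passing the limit was not always enough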;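 note: 0% = DMSO wells with 35 nM protein and 100% = DMSO wells with 750 nM protein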
PG9 Ab binder = binders of HIV-1 gp120 antibody PG9, primary screen, biochemical, TR-FRET; inhibition, % at 6.7 µM; 360,000 tested, 0.43% active; TR-FRET gp120-PG9 antibody binding; in the data active = inhibition above about 8.5%
NR2E3 ag-2 = inhibitors of NR2E3-RetCOR corepressor binding, primary screen, NR2E3 agonist project, biochemical, TR-FRET, GST-NR2E3, biotin-RetCOR. 1536-well. Photoreceptor-specific nuclear receptor (Homo sapiens), Q9Y5X4. inhibition of corepressor binding, % at 4.78 µM. 320,000 tested, 0.12% active;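 active = percent inhibition above the cutoff of mean plus 3 SD of all tested compounds, set per screening campaign, cut at about 20% in these data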;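 note: 0% = DMSO wells and 100% = biotin wells as full block of FRET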
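Assay system: NR2E3–RetCOR corepressor complex. Quantity: 1.35 nM GST-NR2E3. Buffer or medium: pH 7.5 Tris-based buffer. Reagent: biotinylated RetCOR corepressor at 7 nM final. Schedule: 5 h at 4 °C. Detection: TR-FRET, emission read at 617 and 671 nm. Replicates: one well per compound, singlicate testing.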
Rev-erbA confirm = modulators of Rev-erb alpha DNA binding, confirmation, biochemical, FITC-DNA, fluorescence polarization, single point | shares compounds with Rev-erbA mod | 90 min | activation, % at 25 µM | 3,000 tested, 61% active;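 active = activation at or above a set limit, or at least 3 SD above the negative control mean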;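 note: 0% = 35 nM protein with DMSO and 100% = 750 nM protein high control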
RORg DNA counter = modulation of RORgamma DNA binding, dose response, counter-screen for Rev-erb alpha modulator project, biochemical, fluorescence polarization, FITC-DNA | shares compounds with Rev-erbA mod | purified RORgamma protein-FITC-DNA binding | IC50, µM | 910 tested, 8% active | AID 1259320, 2017;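 active = Compounds whose fitted half-maximal concentration for disrupting protein-DNA binding is below 10 micromolar; the record names Rev-erb in its text, so the target is in doubt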
The depositor's hits bear a star; / = not tested or not shown.

SMILES	NR2E3 ag-1	Rev-erbA mod	PG9 Ab binder	NR2E3 ag-2	Rev-erbA confirm	others
Cc1ccc(C(=O)CNc2cccc([N+](=O)[O-])c2)cc1	-3	15*	-3	1	-2
C=CCC1(CC=C)CCCN1C(=O)c1cc(COc2ccc(F)c(F)c2)on1	-7	5	0	-3	/
CC(C)[C@H](NC(=O)OC(C)(C)C)c1cc(C(=O)N(C)CCN(C)C)c(N)s1	/	0	0	/	/
COc1cc(NC(=O)c2cc(-c3cccnc3)nc3ccc(Br)cc23)cc(OC)c1	15	31*	3	3	20*
CCNc1nnc(SCC(=O)c2c(N)n(C3CC3)c(=O)[nH]c2=O)s1	-14	-5	0	5	/
CN(C)c1ncnc2c1ncn2[C@H]1CN(Cc2cccs2)C[C@@H](CO)O1	-40	24*	0	/	-1
COc1cc(OC)c(C(=O)OCC(=O)c2ccc3c(c2)NC(=O)CO3)cc1OC	7	-4	1	/	/
